According to ChEMBL document CHEMBL3861989, “Amending HIV Drugs: A Novel Small-Molecule Approach To Target Lupus Anti-DNA Antibodies” (J Med Chem, 2016):
Activity calls are given as the source filed them. The rule behind the calls is not given here.

Columns and labels:
[1] = species on record: Mus musculus; test: Binding affinity to mouse anti-dsDNA monoclonal antibody R4A assessed as inhibition of RA4 binding to DWEYS peptide at 5 to 50 uM preincubated for 1 hr followed by DWEYS peptide addition measured after 1 hr by ELISA
Summary of the method: (§1)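 Competitive ELISA: plates coated with DWEYS peptide overnight at 37 °C uncovered, blocked 3% BSA/PBS 1 h 37 °C. Compounds at varying concentrations preincubated with R4A (20 µg/mL) 1 h 37 °C, then added to washed wells 1 h 37 °C. Detection with alkaline phosphatase anti-mouse IgG (1:1000, 1 h RT), pNPP substrate 30–60 min, absorbance 405 nm.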

[2] = tested on: Mus musculus; test: Induction of delayed onset of systemic lupus erythematosus disease in NZB/W F1 mouse model at 5 mg/kg/day, ip bid administered on day 1 at 22 weeks of age measured daily during compound dosing up to 34 weeks of age; format: functional
Summary of the method: (§2)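 Female NZB/W F1 mice from 22 weeks of age, before severe proteinuria, grouped by matched mean proteinuria and body weight (n = 10/group). Vehicle or compound at 5 mg kg−1 day−1 given ip twice daily. Body weight weekly, proteinuria every 2 weeks. Removal on ≥20% weight loss, prostration, or ≥3+ proteinuria two consecutive weeks; study end at 46 weeks.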

[3] = tested on: Mus musculus; test: Reduction in crescents score in kidney of NZB/NZW F1 mouse systemic lupus erythematosus model at 5 mg/kg/day, ip bid administered on day 1 at 22 weeks of age measured daily during compound dosing at 60 weeks by conglomerate blinded analysis; format: functional, organism-based
Summary of the method: (§3)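 Female NZB/W F1 mice dosed ip twice daily (5 mg kg−1 day−1) from 22 weeks of age. Formalin-fixed, paraffin-embedded kidney sections stained with H&E and scored blind by one investigator, 0–3+ each for glomerular sclerosis, hypercellularity, crescents, interstitial nephritis and perivascular infiltrates. Combined scores assessed at 60 weeks.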

[4] = species on record: Mus musculus; test: Binding affinity to mouse anti-dsDNA monoclonal antibody R4A assessed as inhibition of RA4 binding to mouse kidney glomeruli antigens by measuring suppression of antibody deposition in kidney glomeruli at 50 uM preincubated for 1 hr followed by glomeruli addition by fluorescence microscopic analysis
Summary of the method: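 Murine glomeruli isolated and adhered to glass slides. R4A (20 µg/mL) preincubated with compound (50 µM) 1 h at 37 °C, then applied to glomeruli 1 h at room temperature. Bound antibody detected with FITC-conjugated anti-mouse IgG, PBS washes, fluorescence imaging.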

[5] = tested on: Mus musculus; test: Toxicity in CD-1 mouse assessed as tissue abnormalities administered daily for 1 week; format: organism-based; details: in vivo, 168 h
[6] = tested on: Mus musculus; test: Toxicity in CD-1 mouse assessed as drug tolerance at 1 mg/kg, iv as infusion or 10 mg/kg via oral gavage measured up to 60 mins for iv dosing or up to 240 mins for oral gavage; format: organism-based; details: in vivo
[7] = tested on: Mus musculus; test: Inhibition of glomerulonephropathy in kidney of NZB/NZW F1 mouse systemic lupus erythematosus model at 5 mg/kg/day, ip bid administered on day 1 at 22 weeks of age measured at 60 weeks by hematoxylin and eosin staining based assay; format: functional, organism-based; summary of the method: as §3
[8] = tested on: Mus musculus; test: Inhibition of lymphocyte aggregation in kidney of NZB/NZW F1 mouse systemic lupus erythematosus model at 5 mg/kg/day, ip bid administered on day 1 at 22 weeks of age measured at 60 weeks by hematoxylin and eosin staining based assay; format: functional, organism-based; summary of the method: as §3
[9] = tested on: Mus musculus; test: Inhibition of IgG level in glomeruli of NZB/NZW F1 mouse systemic lupus erythematosus model at 5 mg/kg/day, ip bid administered on day 1 at 22 weeks of age; format: functional, organism-based
Summary of the method: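 Female NZB/W F1 mice dosed ip twice daily (5 mg kg−1 day−1) from 22 weeks of age. Formalin-fixed, paraffin-embedded terminal kidney sections from three representative mice per group stained for mouse IgG in glomeruli.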

[10] = tested on: Mus musculus; test: Inhibition of tubule dilation and casts in kidney of NZB/NZW F1 mouse systemic lupus erythematosus model at 5 mg/kg/day, ip bid administered on day 1 at 22 weeks of age measured at 60 weeks by hematoxylin and eosin staining based assay; format: functional, organism-based; summary of the method: as §3
[11] = tested on: Mus musculus; test: Toxicity in CD-1 mouse assessed as behavioral changes administered daily for 1 week; format: organism-based; details: in vivo, 168 h
[12] = tested on: Mus musculus; test: anti-DWEYS peptide reactivity in serum of NZB/NZW F1 mouse systemic lupus erythematosus model at 5 mg/kg/day, ip bid administered on day 1 to 71
[13] = tested on: Mus musculus; test: Reduction in interstitial inflammation score in kidney of NZB/NZW F1 mouse systemic lupus erythematosus model at 5 mg/kg/day, ip bid administered on day 1 at 22 weeks of age measured daily during compound dosing at 60 weeks by conglomerate blinded analysis; format: functional, organism-based; summary of the method: as §3
[14] = tested on: Mus musculus; test: Increase in disease free survival in NZB/W F1 mouse systemic lupus erythematosus model at 5 mg/kg/day, ip bid administered on day 1 at 22 weeks of age measured daily during compound dosing up to 34 weeks of age; format: functional, organism-based; summary of the method: as §2
[15] = tested on: Mus musculus; test: Toxicity in NZB/W F1 mouse systemic lupus erythematosus model assessed as prostration at 5 mg/kg/day, ip bid administered on day 1 at 22 weeks of age measured daily during compound dosing up to 34 weeks of age; format: organism-based; details: in vivo; summary of the method: as §2
[16] = tested on: Mus musculus; test: Toxicity in NZB/W F1 mouse systemic lupus erythematosus model assessed as body weight loss at 5 mg/kg/day, ip bid administered on day 1 at 22 weeks of age measured daily during compound dosing up to 34 weeks of age; format: organism-based; details: in vivo; summary of the method: as §2
[17] = species on record: Mus musculus; test: (§4) Binding affinity to mouse anti-dsDNA monoclonal antibody R4A assessed as inhibition of RA4 binding to DWEYS peptide preincubated for 1 hr followed by DWEYS peptide addition measured after 1 hr by ELISA; summary of the method: as §1
[18] = as §4; summary of the method: as §1
[19] = tested on: Mus musculus; test: Reduction in glomerular sclerosis score in kidney of NZB/NZW F1 mouse systemic lupus erythematosus model at 5 mg/kg/day, ip bid administered on day 1 at 22 weeks of age measured daily during compound dosing at 60 weeks by conglomerate blinded analysis; format: functional, organism-based; summary of the method: as §3
[20] = tested on: Mus musculus; test: Reduction in glomerular cellularity score in kidney of NZB/NZW F1 mouse systemic lupus erythematosus model at 5 mg/kg/day, ip bid administered on day 1 at 22 weeks of age measured daily during compound dosing at 60 weeks by conglomerate blinded analysis; format: functional, organism-based; summary of the method: as §3
[21] = species on record: Mus musculus; test: Neuroprotective activity in C57BL/6 mouse assessed as inhibition of R4A-induced hippocampal neuron apoptosis at 50 uM pretreated to mouse followed by R4A injection measured after 1 day by TUNEL assay; format: functional
Summary of the method: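 Male C57BL/6 mice (30–34 g) anesthetized with 2.5% avertin ip. R4A (20 µg/mL) preincubated with vehicle or compound (50 µM) and injected stereotaxically (2 µL) into dorsal hippocampus CA1.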

| SMILES | inhibition [1] | inhibition [4] | Activity [5] | Activity [11] | inhibition [17] | IC50 [18] | also measured |
| --- | --- | --- | --- | --- | --- | --- | --- |
| CC(C)(C)NC(=O)[C@@H]1CN(Cc2cccnc2)CCN1C[C@@H](O)C[C@@H](Cc1ccccc1)C(=O)N[C@H]1c2ccccc2C[C@H]1O | Active | – | – | – | – | – | – |
| CC(C)(C)NC[C@@H]1CC2CCCCC2CN1C[C@@H](O)[C@H](Cc1ccccc1)NC[C@H](CCN)NCC1Nc2ccccc2CC1O (stereo partly drawn) | – | Active | Non-Toxic | Non-Toxic | Dose-dependent effect | 4.5 µM | Time [2]: 26 - 36 weeks; Activity [3]: Active; Activity [6]: Non-Toxic; inhibition [7]: Active; inhibition [8]: Active; inhibition [9]: Active; inhibition [10]: Active; inhibition [12]: Active; Activity [13]: Active; Activity [14]: Active; Activity [15]: Non-Toxic; Activity [16]: < 20%; Activity [19]: Active; Activity [20]: Active; inhibition [21]: Active |
| Cc1c(O)cccc1C(=O)N[C@@H](CSc1ccccc1)[C@H](O)CN1C[C@H]2CCCC[C@H]2C[C@H]1C(=O)NC(C)(C)C | Active | Active | – | – | Dose-dependent effect | – | – |
| Cc1c(O)cccc1CN[C@@H](CSc1ccccc1)[C@H](O)CN1C[C@H]2CCCC[C@H]2C[C@H]1CNC(C)(C)C | – | Active | Non-Toxic | Non-Toxic | Dose-dependent effect | 7.27 µM | inhibition [21]: Active |
| CC(C)(C)NC[C@@H]1CNCCN1C[C@@H](O)C[C@H](CN[C@H]1c2ccccc2C[C@H]1O)Cc1ccccc1 | – | – | – | – | – | 42.7 µM | – |
| CNCCCN[C@H](CN[C@@H](Cc1ccccc1)C[C@H](O)[C@H](Cc1ccccc1)NCCOc1c(C)cccc1C)C(C)C | – | Active | Non-Toxic | Non-Toxic | Dose-dependent effect | 2.08 µM | – |
| Cc1cccc(C)c1OCC(=O)N[C@@H](Cc1ccccc1)[C@@H](O)C[C@H](Cc1ccccc1)NC(=O)[C@H](C(C)C)N1CCCNC1=O | Active | – | – | – | Dose-dependent effect | – | – |
